# ChEMBL document CHEMBL4808192, “Synthesis and biological evaluation of novel imidazo[1,2-a]pyridine-oxadiazole hybrids as anti-proliferative agents: Study of microtubule polymerization inhibition and DNA binding” (Bioorg Med Chem, 2021)
# Calls of active or inactive are those of the source. The rule behind the calls is not given here.
# Legend:
# [1] = test system: A549; test: Antiproliferative activity against human A549 cells assessed as reduction in cell viability incubated for 48 hrs by MTT assay; assay type: functional, cell-based; details: A549, 48 h
# Outline: (§1)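 Cells grown in medium with 10% FBS and 1% antibiotic-antimycotic at 37 °C, passaged at 80–90% confluence with 0.25% trypsin/1 mM EDTA. Seeded at 1000–4000 cells/well and grown overnight. Medium was then replaced and compounds added at various concentrations for 48 h. MTT (0.5 mg/mL) was added for 4 h at 37 °C, formazan dissolved in DMSO and absorbance read at 570 nm. IC50 is the 50% inhibitory concentration.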
# [2] = test system: PC-3; test: Antiproliferative activity against human PC-3 cells assessed as reduction in cell viability incubated for 48 hrs by MTT assay; assay type: functional, cell-based; details: PC-3, 48 h; outline: as §1
# [3] = test system: DU-145; test: Antiproliferative activity against human DU-145 cells assessed as reduction in cell viability incubated for 48 hrs by MTT assay; assay type: functional, cell-based; details: DU-145, 48 h; outline: as §1
# [4] = test system: HEK293; test: Cytotoxicity against human HEK293 cells assessed as reduction in cell viability incubated for 48 hrs by MTT assay; assay type: cell-based; details: HEK293, 48 h; outline: as §1
# [5] = Selectivity index, ratio of IC50 for human HEK293 cells to IC50 for human A549 cells assessed as reduction in cell viability measured after 48 hrs by MTT assay; assay type: toxicity; details: HEK293 cells versus A549 cells, read-out: Ratio IC50
# [6] = Selectivity index, ratio of IC50 for human HEK293 cells to IC50 for human PC-3 cells assessed as reduction in cell viability measured after 48 hrs by MTT assay; assay type: toxicity; details: HEK293 cells versus PC-3 cells, read-out: Ratio IC50
# [7] = Selectivity index, ratio of IC50 for human HEK293 cells to IC50 for human DU-145 cells assessed as reduction in cell viability measured after 48 hrs by MTT assay
# [8] = Induction of apoptosis in human HEK293 cells assessed as viable cells at 2.8 uM measured after 48 hrs by Annexin V-FITC/Propidium iodide staining based flowcytometry analysis (reference value: 80.2%); assay type: cell-based; details: read-out: Activity
# [9] = test system: HEK293; test: Induction of apoptosis in human HEK293 cells assessed as pre and post apoptotic cells at 2.8 uM measured after 48 hrs by Annexin V-FITC/Propidium iodide staining based flowcytometry analysis (reference value: 0.2%); assay type: cell-based; details: hek293, 48 h
# [10] = test system: A549; test: Cell cycle arrest in human A549 cells assessed as accumulation of cells at S phase at 2.8 uM measured after 48 hrs by propidium iodide staining based FACS cytometry analysis (reference value: 12.7%); assay type: functional
# [11] = test system: A549; test: Induction of apoptosis in human A549 cells assessed as viable cells at 2.8 uM measured after 48 hrs by Annexin V-FITC/Propidium iodide staining based flowcytometry analysis (reference value: 83.1%); assay type: functional; details: read-out: Activity
# [12] = test system: A549; test: Induction of apoptosis in human A549 cells assessed as pre and post apoptotic cells at 2.8 uM measured after 48 hrs by Annexin V-FITC/Propidium iodide staining based flowcytometry analysis (reference value: 0.1%); assay type: functional
# [13] = test system: A549; test: Cell cycle arrest in human A549 cells assessed as accumulation of cells at subG1 phase at 2.8 uM measured after 48 hrs by propidium iodide staining based FACS cytometry analysis (reference value: 4.2%); assay type: functional
# [14] = test system: A549; test: Cell cycle arrest in human A549 cells assessed as accumulation of cells at G0/G1 phase at 2.8 uM measured after 48 hrs by propidium iodide staining based FACS cytometry analysis (reference value: 73%); assay type: functional
# [15] = test system: A549; test: Cell cycle arrest in human A549 cells assessed as accumulation of cells at G2/M phase at 2.8 uM measured after 48 hrs by propidium iodide staining based FACS cytometry analysis (reference value: 10.1%); assay type: functional
# [16] = test system: HEK293; test: Cell cycle arrest in human HEK293 cells assessed as accumulation of cells at G0/G1 phase at 2.8 uM measured after 48 hrs by propidium iodide staining based FACS cytometry analysis (reference value: 64.1%); details: hek293, 48 h
# [17] = test system: HEK293; test: Cell cycle arrest in human HEK293 cells assessed as accumulation of cells at G2/M phase at 2.8 uM measured after 48 hrs by propidium iodide staining based FACS cytometry analysis (reference value: 16.1%); details: hek293, 48 h
# [18] = (§2) Inhibition of pig brain tubulin polymerization incubated for 1 hr by fluorescence based analysis; assay type: tissue-based, Sus scrofa
# Outline: (§3)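 Cell-free fluorescence kit assay with porcine brain tubulin (2 mg/mL) in 80 mM PIPES pH 6.9, 2.0 mM MgCl2, 0.5 mM EGTA, 1.0 mM GTP and glycerol. Compound tested at 0.5, 1, 2, 4 and 8 μM, with a DMSO vehicle and a 3 μM podophyllotoxin reference. Polymerization followed at excitation 360/emission 440 nm for 1 h at 37 °C. Inhibition taken relative to vehicle; IC50 is the concentration giving 50% inhibition of assembly.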
# [19] = species on record: Sus scrofa; test: as §2; assay type: tissue-based; outline: as §3
# [20] = species on record: Sus scrofa; test: Inhibition of pig brain tubulin polymerization at 0.5 uM incubated for 1 hr by fluorescence based analysis relative to control; assay type: tissue-based; outline: as §3
# [21] = biological target: Tubulin (Homo sapiens) (UniProt P68371+Q9H4B7+P0DPH7+P68366+Q13509+Q71U36+P04350+Q3ZCM7+P07437+P68363+Q9BQE3+Q6PEY2+Q13885+Q9BVA1+Q9BUF5); test: Inhibition of tubulin polymerization in human A549 cells assessed as disruption of microtubule network at IC50 measured after 48 hrs by confocal microscopic analysis; assay type: cell-based
# [22] = test system: HEK293; test: Cell cycle arrest in human HEK293 cells assessed as accumulation of cells at sub-G1 phase at 2.8 uM measured after 48 hrs by propidium iodide staining based FACS cytometry analysis (reference value: 1%); details: hek293, 48 h
# [23] = test system: HEK293; test: Cell cycle arrest in human HEK293 cells assessed as accumulation of cells at S phase at 2.8 uM measured after 48 hrs by propidium iodide staining based FACS cytometry analysis (reference value: 18.8%); details: hek293, 48 h
# [24] = species on record: Sus scrofa; test: Inhibition of pig brain tubulin polymerization at 1 uM incubated for 1 hr by fluorescence based analysis relative to control; assay type: tissue-based; outline: as §3
# [25] = species on record: Sus scrofa; test: Inhibition of pig brain tubulin polymerization at 2 uM incubated for 1 hr by fluorescence based analysis relative to control; assay type: tissue-based; outline: as §3
# [26] = species on record: Sus scrofa; test: Inhibition of pig brain tubulin polymerization at 4 uM incubated for 1 hr by fluorescence based analysis relative to control; assay type: tissue-based; outline: as §3
# [27] = species on record: Sus scrofa; test: Inhibition of pig brain tubulin polymerization at 8 uM incubated for 1 hr by fluorescence based analysis relative to control; assay type: tissue-based; outline: as §3
# [28] = test system: Calf thymus DNA; test: Binding affinity to calf thymus DNA assessed as absorption peak between 310 and 312 nm at 10 uM measured every 5 mins by UV-Vis spectroscopic analysis; details: Bos taurus
# Outline: (§4)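 UV–Vis titration at 25 °C in a 1 cm quartz cuvette. Compound at about 10 μM (1 mM stock in 1:1 DMSO:water). CT-DNA (1 mM stock in 100 mM Tris-HCl pH 7.0) added about 0.5 μM at a time until the band was unchanged over five successive additions. Spectra recorded from 200 to 400 nm.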
# [29] = test system: Calf thymus DNA; test: Binding affinity to calf thymus DNA assessed as hyperchromicity at 10 uM measured every 5 mins by UV-Vis spectroscopic analysis; details: Bos taurus; outline: as §4
# [30] = test system: Calf thymus DNA; test: Binding affinity to calf thymus DNA measured every 5 mins by UV-Vis spectroscopic analysis; set-up: species or system Bos taurus; outline: as §4
# [31] = test system: Calf thymus DNA; test: Binding affinity to calf thymus DNA assessed as hypochromicity at 10 uM measured every 5 mins by fluorescence titration analysis; details: Bos taurus
# Outline: (§5)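 Fluorescence titration at 25 °C in a 1 cm quartz cuvette. Compound held at 10 μM while CT-DNA was added about 0.5 μM per step. Excitation 250 nm, emission scanned 300–500 nm with the peak followed at 360 nm. Each spectrum is the average of three scans. Cuvettes washed with water and about 0.1 N nitric acid between runs.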
# [32] = test system: Calf thymus DNA; test: Binding affinity to calf thymus DNA assessed as emission spectra at 360 nm at 10 uM measured every 5 mins by fluorescence titration analysis; details: Bos taurus; outline: as §5
# [33] = test system: Calf thymus DNA; test: Binding affinity to calf thymus DNA assessed as decrease in positive peak intensity at compound:DNA concentration ratio of 1:1 to 1:2 by CD spectroscopy; details: Bos taurus
# Outline: (§6)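 Circular dichroism of CT-DNA (10 × 10^-6 M) in 100 mM Tris-HCl pH 7.0 at 25 °C. Spectra taken from 220 to 320 nm at CT-DNA:compound molar ratios of 1:0, 1:1 and 1:2. Each spectrum is the average of three scans.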
# [34] = test system: Calf thymus DNA; test: Binding affinity to calf thymus DNA assessed as decrease in negative peak intensity at compound:DNA concentration ratio of 1:1 to 1:2 by CD spectroscopy; details: Bos taurus; outline: as §6
# [35] = test system: Calf thymus DNA; test: Binding affinity to calf thymus DNA assessed as increase in viscosity at 15 uM by Ostwald viscometric analysis; details: Bos taurus
# Outline: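 Ostwald viscometer in a 25 °C water bath. CT-DNA (150 μM, in 100 mM Tris-HCl pH 7.0) was measured alone, then after mixing with compound at 15 μM. EtBr and Hoechst 33342 complexes with CT-DNA served as controls.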
smiles,measurement,setting,value
COc1ccc(-c2nnc(-c3cn4ccccc4n3)o2)cc1,IC50,[1],11.9 µM
same,IC50,[2],13.4 µM
same,IC50,[3],12.9 µM
COc1cc(-c2nnc(-c3cn4ccccc4n3)o2)cc(OC)c1OC,IC50,[1],2.8 µM
same,IC50,[2],3.5 µM
same,IC50,[3],4.5 µM
same,IC50,[4],89 µM
same,selectivity ratio at 48 h,[5],29
same,selectivity ratio at 48 h,[6],25.4
same,Ratio IC50,[7],19.7
same,"viability at 48 h, 2.8 µM",[8],18.5%
same,Activity,[9],74.5%
same,Activity,[10],6.9%
same,viability at 2.8 µM,[11],4.3%
same,Activity,[12],86.5%
same,Activity,[13],1.3%
same,Activity,[14],74.5%
same,Activity,[15],17.1%
same,Activity,[16],63.2%
same,Activity,[17],15.7%
same,IC50,[18],3.45 µM
same,inhibition,[19],Dose-Dependent Effect
same,inhibition,[20],4.6%
same,inhibition,[21],Active
same,Activity,[22],2.1%
same,Activity,[23],18.8%
same,inhibition,[24],11.5%
same,inhibition,[25],21.7%
same,inhibition,[26],60.1%
same,inhibition,[27],81.2%
same,Activity,[28],Active
same,Activity,[29],Active
same,Kd,[30],0.042 µM
same,Activity,[31],Active
same,Activity,[32],Active
same,Activity,[33],Active
same,Activity,[34],Active
same,Activity,[35],Active
Cc1cccn2cc(-c3nnc(-c4ccccc4I)o3)nc12,IC50,[1],33.4 µM
same,IC50,[2],33.5 µM
same,IC50,[3],31.5 µM
c1ccc(-c2nnc(-c3cn4ccccc4n3)o2)cc1,IC50,[1],23.4 µM
same,IC50,[2],22.2 µM
same,IC50,[3],23.4 µM
Cc1cc(Br)c2nc(-c3nnc(-c4ccc(Cl)cc4)o3)cn2c1,IC50,[1],43.5 µM
same,IC50,[2],42 µM
same,IC50,[3],46 µM
Cc1cccn2cc(-c3nnc(-c4ccccc4)o3)nc12,IC50,[1],23.4 µM
same,IC50,[2],22.8 µM
same,IC50,[3],21.8 µM
COc1ccc(-c2nnc(-c3cn4cccc(C)c4n3)o2)cc1OC,IC50,[1],10.9 µM
same,IC50,[2],11.5 µM
same,IC50,[3],11.8 µM
COc1cc([C@@H]2c3cc4c(cc3[C@H](O)[C@H]3COC(=O)[C@H]23)OCO4)cc(OC)c1OC [PODOFILOX],IC50,[2],0.06 µM
same,IC50,[3],0.06 µM
COc1cc(-c2nnc(-c3cn4cccc(C)c4n3)o2)cc(OC)c1OC,IC50,[1],9.9 µM
same,IC50,[2],10.9 µM
same,IC50,[3],11.2 µM
